This data set is described as follows: Toxicity liver stage against HepG2, at 10uM. Type of data set: cell-based. The arrangement: test concentration 10 uM, cell line HepG2-A16-CD81EGFP. The note with it: human, HepG2-A16-CD81EGFP cells; read-out: INHIBITION
Summed up: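 Uninfected HepG2-A16-CD81EGFP cells, 3 × 10^3 per well, 1536-well, plated on prespotted compound at 10 μM final, parasite-free screening media added to match infected plates; puromycin 10 μM positive, DMSO 0.5% negative; run in parallel with 48 h PbLuc assay at 37 °C, 5% CO2; viability by CellTiter-Glo luminescence, normalized to controls.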
In the case of `Cc1ccc(CNC(=O)C2c3c(ncn3C(C)C)CCN2S(C)(=O)=O)o1` (stereo unspecified), the cytotoxicity at 10 µM was -13.7%.
As for `O=C(NC1CC1)c1nc2c(o1)CN(c1ncccn1)C2`, the cytotoxicity at 10 µM is 0.718%.
As for `CCOCc1cncc2c1CCN(S(=O)(=O)c1ccccc1)C2`, the cytotoxicity at 10 µM was found to be 14.6%.
As for `CN1Cc2c(C(=O)N3CCOCC3)ncn2-c2ccccc2S1(=O)=O`, the figure is -1.58%.
In the case of `O=c1[nH]c2c(c(=O)n1C1CCCCC1)CCC2NCCc1ccccc1` (stereo unspecified), the cytotoxicity at 10 µM is -6.91%.
As for `Cc1cc(C(=O)NCC(C)C)nn1C`, the figure is -0.971%.
For `CCN1CCCC(O)(CNCc2ccncc2)C1` (stereo unspecified), the cytotoxicity at 10 µM is -2.93%.
The result for `CCOC(=O)c1cc(C(C)(O)CCC=C(C)C)on1` (stereo unspecified) reads 2.3%; that for `Cc1csc(Nc2cc(C3CN(C(C)C)C3)nc(C)n2)n1`, -7.56%; that for `CS(=O)(=O)N1CCCC(Cc2cnc(Br)cn2)CC1` (stereo unspecified), -2.46%.
The result for `Cc1cc(C)nc(N2CCC(c3noc(C)n3)CC2)n1` reads -9.08%; that for `CC(=O)Nc1nc(C2CN(C(=O)C3CCC3)C2)cs1`, -21.9%; that for `CCC(=O)N1CCC2(CC1)CNC(=O)c1cc(C)ccc1O2`, -20%.
With `Cc1nc(Nc2ncccn2)cc(C2CN(C(=O)c3cccnc3)C2)n1`, the cytotoxicity at 10 µM came out at 4.42%.
The result for `O=C(c1cccs1)N1CCc2c(nc(N3CCCCC3)[nH]c2=O)C1` reads -14.5%; that for `Cc1ccc(CN2CCCC(c3nn(C)c4nccnc34)C2)s1` (stereo unspecified), -10.6%.
Consider `Cn1cc(C2CCCN2C(=O)c2cnc(-c3cccs3)s2)cn1` (stereo unspecified), for which the cytotoxicity at 10 µM came to 4.99%.
The result for `COc1cc(CNC(C)c2nnc3n2CCC3)cc(OC)c1` (stereo unspecified) reads -41.7%; that for `CCOCCCNC(=O)c1cccn1Cc1cccnc1`, -43.8%.
As for `Cc1cc(CN(CCO)Cc2cc(Br)ccc2F)no1`, the figure is 3.46%.
In the case of `Cc1nc(NC(=O)NCc2cccnc2NCCN(C)C)sc1C`, the cytotoxicity at 10 µM amounted to 4.51%.
On to `CCC(C)c1csc(NC(=O)c2sc(-c3nnc[nH]3)nc2C)n1` (stereo unspecified), for which the cytotoxicity at 10 µM is -35.5%.
The result for `Cc1noc(CCCC(=O)N2CSCC2C(=O)NCC2CC2)n1` (stereo unspecified) reads -44.9%; that for `FC(F)(F)c1cc(C2CCCN(Cc3ccncc3)C2)n[nH]1` (stereo unspecified), -52.8%.
The result for `CCN1CCN(C(=O)c2csnn2)c2ccccc21` reads -1.46%; that for `Cc1nn(C)c(C)c1C1COCCN1C(=O)CSC(C)(C)C` (stereo unspecified), 4.22%; that for `CC(C)N(C)S(=O)(=O)N(Cc1cccs1)CC1CCCO1` (stereo unspecified), -53.7%.
Regarding `COc1ccc(NC(=O)N2CCC(c3nnc[nH]3)CC2)cc1C`, the cytotoxicity at 10 µM was 15.8%.
For `Cc1cc(C(=O)NC(C)CC(=O)c2ccco2)[nH]n1` (stereo unspecified), the cytotoxicity at 10 µM was -8.17%.
In the case of `CC(=O)N1CCC(NC(=O)c2cc(Cl)ccc2-n2cnnn2)CC1`, the cytotoxicity at 10 µM turned out to be 8.72%.
With `CCN(CC)c1ccc(CNC(=O)c2cnccn2)cn1`, the cytotoxicity at 10 µM is -104%.
As for `O=C(CCc1ccncc1)N1CCCC(N2CCNC2=O)C1` (stereo unspecified), the figure is 2.71%; as for `CN(CC(=O)N(C)C1CCN(CC2CCOC2)CC1)c1ccccc1` (stereo unspecified), -9.45%; as for `NC(=O)Cn1cc(NC(=O)NCC2CCN(c3ccccc3)C2)cn1` (stereo unspecified), 1.95%.
`CCCNC(=O)Nc1ccn(CCCOC)n1`: the cytotoxicity at 10 µM was -2.11%.
As for `NS(=O)(=O)CC1CCCN1CCOc1ccccc1F` (stereo unspecified), the figure is 3.98%.
As for `Cc1nnc(NC(=O)NC(C)C(=O)NC2CCCC2)s1` (stereo unspecified), the figure is -0.334%; as for `Cc1cc(S(=O)(=O)NCC[S+](C)[O-])c(F)cc1F` (stereo unspecified), -4.23%.
As to `CCOCCN1CCN(CC(O)c2ccc(F)cc2)CC1` (stereo unspecified), the cytotoxicity at 10 µM is -8.92%.
As for `CCc1nc(CN2CCCC2C(=O)NC2CC2)cs1` (stereo unspecified), the figure is -4.63%.
The result for `N#Cc1ccc(CN(CCF)Cc2cccc(F)c2)cc1` reads -4.11%; that for `COc1ccc(CN(C)CC(=O)c2ccc3[nH]c(=O)[nH]c3c2)cc1F`, 8.51%; that for `CCn1c(CN(C)Cc2cnc(C)s2)nc2c(F)cccc21`, -42%.
Consider `COc1ccccc1C(C)NC(=O)NCCC(=O)NC1CCCCC1` (stereo unspecified), for which the cytotoxicity at 10 µM came out at 0.0119%.
As for `N#Cc1cc(F)c(NCCc2ccc(S(N)(=O)=O)cc2)c(F)c1`, the figure is -53.9%; as for `CC(NC(=O)Cn1cccnc1=O)c1ccc(C(F)(F)F)cc1` (stereo unspecified), 8.2%; as for `COc1cccc(CNC(CN2CCN(C)CC2)c2ccccc2)c1` (stereo unspecified), 12.5%.
On to `Cc1ccc(CC(=O)N2CCOC(c3nc(C)n[nH]3)C2)cn1` (stereo unspecified), for which the cytotoxicity at 10 µM was -3.28%.
Regarding `Cc1nnc([C@@]23CCO[C@@H]2CCN(Cc2nccs2)C3)o1`, the cytotoxicity at 10 µM was -104%.
As for `CC[C@H]1COCCN1C(=O)c1cnc(N2CCN(C)CC2)nc1C`, the figure is -12.4%; as for `COc1cc(O)ccc1CN1CCN(C2CCc3ccccc3C2)CC1` (stereo unspecified), -1.33%.
In the case of `CC(=O)c1cccc(-c2nc3c([nH]2)CCNC3)c1F`, the cytotoxicity at 10 µM is -50.5%.
The result for `CCC(NC(=O)CCCN1CCCCC1)c1cn2cccnc2n1` (stereo unspecified) reads 8.09%.
The result for `Cc1cc(N2CCCN(C(=O)CSCC3CC3)CC2)ccn1` reads -1.9%; that for `Cc1ccc(OCC(=O)N2CCOCC(O)(CN3CCCC3)C2)cc1C` (stereo unspecified), -4.05%.
As for `COc1ncccc1CN1CC[C@@]2(O)CCN(C(=O)C3CCC3)C[C@H]2C1`, the figure is 9.31%.
Regarding `CN(C)C[C@H]1C[C@H](CO)CN(C(=O)c2cc(S(N)(=O)=O)ccc2F)C1`, the cytotoxicity at 10 µM was found to be 11.9%.
As for `Cc1ncc(C(=O)N2CC[C@@]3(O)CCN(C(=O)N(C)C)C[C@H]3C2)cn1`, the figure is -46.3%; as for `COCC(=O)NCC1CCCN(Cc2cc3ccccc3[nH]2)C1` (stereo unspecified), 7.32%.
As for `CN(CCC1CCOCC1)[C@@H]1c2ccccc2C2(CCNCC2)[C@H]1O`, the figure is -3.23%; as for `c1nc2c(c(NC3COC4(CCCC4)C3)n1)CCNCC2` (stereo unspecified), 0.383%.
Regarding `CC(C)N1CCN(C(=O)c2csc3nc(-c4ccc(Cl)cc4)cn23)CC1`, the cytotoxicity at 10 µM came out at 1.98%.
The result for `CC(C)NCc1cccnc1N1CCN(c2ccccn2)CC1` reads -3.85%.
As for `Cc1ccc(-c2ccnc(NCC(O)c3ccc(O)cc3)n2)c(C)n1` (stereo unspecified), the figure is 0.781%; as for `CC(C)c1nccn1C(C)C(=O)N1CCN(S(C)(=O)=O)CC1` (stereo unspecified), -4.32%; as for `Cc1nnc(CN(C)CC2(O)CCCN(CCC3CCCCC3)C2=O)o1` (stereo unspecified), 17.1%.
For the compound `Cc1cnc2c(C(=O)N3CCCC(OCc4ccccn4)C3)cnn2c1` (stereo unspecified), the cytotoxicity at 10 µM is -5.2%.
Consider `O=C(C1CC2(CCNCC2)CN1)N1CCN(c2ccccc2)CC1` (stereo unspecified), for which the cytotoxicity at 10 µM is -8.6%.
The result for `COCCCN1CC2(CCCN(c3ncc(Cl)cc3F)C2)CCC1=O` (stereo unspecified) reads -13.1%; that for `CCCn1cc(S(=O)(=O)N[C@H]2CN(CC(N)=O)C[C@@H]2C2CC2)cn1`, -11.7%.
As to `CC(=O)NCC1CCN(CC2CCOc3ccccc3C2)CC1` (stereo unspecified), the cytotoxicity at 10 µM was found to be 10.3%.
As for `CCC[C@@H]1CN(S(=O)(=O)c2ccc(C)c(F)c2)C[C@H]1N(C)C`, the figure is 26.7%; as for `Cc1cc(C)n(-c2cc(N3CCN(C(=O)C(C)(C)C)CC3)nc(C)n2)n1`, 37.1%.
As for `O=C(CN1CCC(c2ccccc2)C1)NCC(F)(F)F` (stereo unspecified), the figure is -5.28%.
Consider `Cc1cc(C)c(CNC(=O)NCc2ccncc2)c(=O)[nH]1`, for which the cytotoxicity at 10 µM is -5.59%.
With `CCc1ccc(C(=O)N2CCN(CC(O)c3ccccc3)CC2)o1` (stereo unspecified), the cytotoxicity at 10 µM is -2.54%.
As for `OC(COCc1ccccc1)CN1CCC(c2ccn[nH]2)CC1` (stereo unspecified), the figure is -13.6%; as for `OC(COc1ccc(F)cc1)CN1CCC(c2ccn[nH]2)CC1` (stereo unspecified), 0.923%.
With `CCn1ncc2c1CCCC2NCc1cc(OC)cc(OC)c1` (stereo unspecified), the cytotoxicity at 10 µM was 3.24%.
With `Cc1cc(C(=O)NS(C)(=O)=O)c(C)n1-c1ccccc1`, the cytotoxicity at 10 µM was -8.81%.
As to `COc1cccc(CNC(=O)CN2CCCC(Cn3cncn3)C2)c1` (stereo unspecified), the cytotoxicity at 10 µM is -18.2%.
Regarding `Cc1ccc(NC2CCN(C(=O)c3ccc(Cl)cc3F)CC2)nn1`, the cytotoxicity at 10 µM is -17.7%.
In the case of `CCc1cc(C(=O)N2CCC(Nc3ccc(C)nn3)CC2)sc1C`, the cytotoxicity at 10 µM was -1.03%.
`CC1(C)CN(C(=O)NCCc2ccn(-c3ccccc3)n2)CCO1`: the cytotoxicity at 10 µM is 2.21%.
As for `CC(C)NC(=O)C1CN(Cc2ccsc2)Cc2ccnn2C1` (stereo unspecified), the figure is -5.03%; as for `O=C(O)c1cc2c(nc1-c1cncnc1)CCN(C1CCOC1)CC2` (stereo unspecified), -1.61%; as for `CN(C)Cc1cc(C2CCCCN2S(=O)(=O)c2cccc(Cl)c2)nn1C` (stereo unspecified), -8.63%.
The result for `c1cnc(N2CCO[C@H]3CN(Cc4c[nH]cn4)C[C@H]32)cn1` reads 9.49%.
As for `O=C(C1CN(c2ncc(F)cn2)CC12CCOCC2)N1CC=CC1` (stereo unspecified), the figure is 9.49%; as for `Cn1ccnc1CN1C[C@H](N2CCOCC2)[C@@H]2OCCC[C@@H]21`, 7.19%.
On to `CS(=O)(=O)NCc1cc(=O)n2c(n1)CN(CC1CC1)CCC2`, for which the cytotoxicity at 10 µM was -104%.
As for `O=C(c1cc[nH]n1)N1CCC(F)(F)C2(CCN(c3ccccn3)C2)C1` (stereo unspecified), the figure is 2.38%; as for `Cc1occc1C(=O)N1CCC2(CCCN(c3ncc(F)cn3)C2)C1` (stereo unspecified), -102%; as for `CN(Cc1cccs1)C1CCC[C@@H]2CN(C(=O)c3cnccn3)C[C@H]12` (stereo partly specified), 16.7%.
In the case of `CC(C)N1[C@H](Cn2cncn2)C[C@@H]2CN(Cc3nccn3C)CC[C@@H]21`, the cytotoxicity at 10 µM is -106%.
The result for `O=C(Cc1cnccn1)N1C[C@@H]2CC[C@H]1CN(Cc1cscn1)C2` reads 1.88%.

The record behind these values is ChEMBL document CHEMBL4513216, “Probing the Open Global Health Chemical Diversity Library for Multistage-Active Starting Points for Next-Generation Antimalarials” (ACS Infect Dis, 2020).
